Laboratory results: ChEMBL document CHEMBL3102735, “Enhancing the pharmacodynamic profile of a class of selective COX-2 inhibiting nitric oxide donors” (Bioorg Med Chem, 2014)
Activity calls are given as the source filed them. The calls are words filed in the database; no cut-off is given here.

Tests used:
Mus musculus [1] = assay: Antiinflammatory activity in Swiss albino mouse assessed as reduction in carrageenan-induced paw edema at 10 mg/kg, po relative to control; type: functional; parameters: scale not given: the % may be the effect or the level left
Summary of the method: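 Intraplantar carrageenan, compound po in CMC; volume of right hind paw measured 4 h after carrageenan injection and compared with saline/carrageenan-treated controls; percent oedema reduction.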

Mus musculus [2] = assay: Antihyperalgesic activity in Swiss albino mouse assessed as reduction in carrageenan-induced inflammation at 10 mg/kg, po after 30 mins relative to control; type: functional; parameters: scale not given: the % may be the effect or the level left
Mus musculus [3] = assay: Antihyperalgesic activity in Swiss albino mouse assessed as reduction in carrageenan-induced inflammation at 10 mg/kg, po after 90 mins relative to control; type: functional; parameters: scale not given: the % may be the effect or the level left
Mus musculus [4] = assay: Analgesic activity in Swiss albino mouse assessed as reduction of acetic acid-induced writhing at 10 mg/kg, po measured every 10 mins after 5 mins of administration relative to control; type: functional; parameters: scale not given: the % may be the effect or the level left
Summary of the method: (§1)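 Male Swiss albino mice (23–25 g), compound given orally in CMC vehicle; writhing induced by 0.6% acetic acid (10 mL/kg) ip. Stretching movements counted for 10 min, starting 5 min after administration; percent reduction versus CMC-treated animals.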

Mus musculus [5] = assay: Analgesic activity in po dosed Swiss albino mouse assessed as reduction of acetic acid-induced writhing measured every 10 mins after 5 mins of administration; type: functional, organism-based; summary of the method: as §1
Mus musculus [6] = assay: Antihyperalgesic activity in Swiss albino mouse assessed as reduction in carrageenan-induced inflammation at 10 mg/kg, po after 60 mins relative to control; type: functional; parameters: scale not given: the % may be the effect or the level left
Mus musculus [7] = assay: Antihyperalgesic activity in Swiss albino mouse assessed as reduction in carrageenan-induced inflammation at 10 mg/kg, po after 120 mins relative to control; type: functional; parameters: scale not given: the % may be the effect or the level left
[8] = target: Prostaglandin G/H synthase 1 (Homo sapiens, UniProt P23219); assay: Inhibition of COX-1 in human whole blood assessed as thromboxane B2 production by RIA
Chain of Prostaglandin G/H synthase 1 (Homo sapiens, UniProt P23219) (P23219 whole entry): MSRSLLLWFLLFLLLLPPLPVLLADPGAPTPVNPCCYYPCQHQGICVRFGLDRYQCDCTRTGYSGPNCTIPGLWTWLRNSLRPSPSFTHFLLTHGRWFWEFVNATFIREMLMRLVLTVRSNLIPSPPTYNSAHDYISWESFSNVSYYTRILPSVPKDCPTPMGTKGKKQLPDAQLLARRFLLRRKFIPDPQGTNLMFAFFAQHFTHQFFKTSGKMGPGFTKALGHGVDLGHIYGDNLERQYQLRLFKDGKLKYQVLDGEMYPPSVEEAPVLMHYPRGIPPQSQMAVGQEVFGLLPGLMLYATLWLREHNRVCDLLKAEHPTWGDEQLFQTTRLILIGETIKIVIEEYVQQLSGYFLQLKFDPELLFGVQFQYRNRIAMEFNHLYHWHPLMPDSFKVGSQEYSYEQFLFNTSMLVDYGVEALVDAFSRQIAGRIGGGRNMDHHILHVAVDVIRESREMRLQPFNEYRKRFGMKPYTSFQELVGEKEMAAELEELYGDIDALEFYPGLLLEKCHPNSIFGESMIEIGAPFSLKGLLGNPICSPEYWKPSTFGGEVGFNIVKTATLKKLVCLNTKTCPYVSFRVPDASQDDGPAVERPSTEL

[9] = target: T1, Prostaglandin G/H synthase 2 (Homo sapiens, UniProt P35354); parameters: species or system Blood
T1 sequence (P35354 whole entry): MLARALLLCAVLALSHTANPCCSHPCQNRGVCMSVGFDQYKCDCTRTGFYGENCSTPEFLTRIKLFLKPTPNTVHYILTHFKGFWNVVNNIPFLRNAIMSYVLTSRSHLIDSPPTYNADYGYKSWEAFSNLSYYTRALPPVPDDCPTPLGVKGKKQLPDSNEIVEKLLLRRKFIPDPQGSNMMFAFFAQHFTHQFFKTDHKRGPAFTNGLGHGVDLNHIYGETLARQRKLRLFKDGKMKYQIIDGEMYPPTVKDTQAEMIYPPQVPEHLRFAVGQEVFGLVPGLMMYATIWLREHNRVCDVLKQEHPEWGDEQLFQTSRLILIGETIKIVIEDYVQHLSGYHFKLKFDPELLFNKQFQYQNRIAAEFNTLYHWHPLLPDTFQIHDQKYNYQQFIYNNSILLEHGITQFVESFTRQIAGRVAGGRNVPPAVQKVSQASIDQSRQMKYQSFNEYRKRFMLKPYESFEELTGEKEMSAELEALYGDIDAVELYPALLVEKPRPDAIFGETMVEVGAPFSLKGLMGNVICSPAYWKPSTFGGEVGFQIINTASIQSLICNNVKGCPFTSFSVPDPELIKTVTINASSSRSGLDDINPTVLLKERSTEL

[10] = target: T2, Prostaglandin G/H synthase 1 (Mus musculus) (UniProt P22437); assay: Inhibition of COX-1 in mouse J774 cells using arachidonic acid as substrate assessed as inhibition of prostaglandin E2 production at 10 uM preincubated for 15 mins followed by substrate addition measured after 30 mins by RIA; type: cell-based
T2 sequence (whole entry): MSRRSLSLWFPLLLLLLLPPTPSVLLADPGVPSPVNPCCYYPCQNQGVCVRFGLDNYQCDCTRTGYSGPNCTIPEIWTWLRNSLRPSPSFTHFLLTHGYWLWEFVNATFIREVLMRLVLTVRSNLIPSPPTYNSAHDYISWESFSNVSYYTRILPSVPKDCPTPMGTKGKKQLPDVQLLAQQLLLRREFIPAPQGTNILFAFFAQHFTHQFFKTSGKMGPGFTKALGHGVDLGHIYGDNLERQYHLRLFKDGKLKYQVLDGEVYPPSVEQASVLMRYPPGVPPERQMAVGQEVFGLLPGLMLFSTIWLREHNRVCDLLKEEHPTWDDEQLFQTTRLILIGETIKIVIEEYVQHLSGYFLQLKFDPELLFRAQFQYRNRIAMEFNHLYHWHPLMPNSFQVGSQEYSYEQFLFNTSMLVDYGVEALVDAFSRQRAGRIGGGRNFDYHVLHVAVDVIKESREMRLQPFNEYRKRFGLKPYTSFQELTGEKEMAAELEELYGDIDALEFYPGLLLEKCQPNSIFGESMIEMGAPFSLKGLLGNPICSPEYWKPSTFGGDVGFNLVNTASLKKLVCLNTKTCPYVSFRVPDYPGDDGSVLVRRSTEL
Summary of the method: (§2)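 J774 murine macrophages pretreated 15 min with compound (10 µM; lower concentrations 0.01–1 µM where needed), then incubated 30 min at 37 °C with 15 µM arachidonic acid; supernatant PGE2 measured by RIA. Triplicate wells, mean of three experiments of percent inhibition versus control; IC50 by sigmoidal fit.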

[11] = target: T3, Prostaglandin G/H synthase 1 (Mus musculus, UniProt P22437); assay: Inhibition of COX-1 in mouse J774 cells using arachidonic acid as substrate assessed as inhibition of prostaglandin E2 production preincubated for 15 mins followed by substrate addition measured after 30 mins by RIA; type: cell-based; summary of the method: as §2
T3 sequence (P22437 whole entry): T2 sequence (whole entry)

J774 = assay: Selectivity index, ratio of IC50 for COX-1 to IC50 for COX-2 in mouse J774 cells; type: cell-based
Summary of the method: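 J774 macrophages stimulated 24 h with E. coli LPS (10 µg/mL) to induce COX-2, with or without compound (0.01–10 µM); supernatant PGE2 by RIA. Triplicate wells, three experiments, percent inhibition versus control, IC50 by sigmoidal fit; selectivity as COX-1/COX-2 IC50 ratio.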

[12] = target: T4, Prostaglandin G/H synthase 2 (Mus musculus) (UniProt Q05769); assay: Inhibition of LPS-induced COX-2 in mouse J774 cells using arachidonic acid as substrate assessed as inhibition of prostaglandin E2 production at 10 uM preincubated for 15 mins followed by substrate addition measured after 30 mins by RIA; type: cell-based
T4 sequence (whole entry): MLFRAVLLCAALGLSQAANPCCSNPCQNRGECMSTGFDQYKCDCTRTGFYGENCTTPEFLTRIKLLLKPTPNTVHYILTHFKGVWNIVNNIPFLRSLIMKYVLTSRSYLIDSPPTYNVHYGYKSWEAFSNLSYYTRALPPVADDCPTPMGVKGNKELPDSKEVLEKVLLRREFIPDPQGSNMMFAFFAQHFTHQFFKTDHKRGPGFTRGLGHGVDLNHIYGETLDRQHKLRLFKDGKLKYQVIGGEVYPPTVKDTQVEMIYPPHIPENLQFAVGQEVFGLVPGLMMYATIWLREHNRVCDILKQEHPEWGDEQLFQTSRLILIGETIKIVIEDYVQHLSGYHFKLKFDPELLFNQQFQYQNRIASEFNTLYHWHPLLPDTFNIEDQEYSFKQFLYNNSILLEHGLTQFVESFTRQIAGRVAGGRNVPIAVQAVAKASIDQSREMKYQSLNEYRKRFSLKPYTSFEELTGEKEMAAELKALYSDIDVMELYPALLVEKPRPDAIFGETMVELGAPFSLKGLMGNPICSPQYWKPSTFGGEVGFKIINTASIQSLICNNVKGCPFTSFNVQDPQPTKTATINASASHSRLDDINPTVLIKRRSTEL

Mus musculus [13] = assay: Analgesic activity in Swiss albino mouse assessed as reduction of acetic acid-induced writhing at 20 mg/kg, po measured every 10 mins after 5 mins of administration relative to control; type: functional; parameters: scale not given: the % may be the effect or the level left; summary of the method: as §1
[14] = target: T5, Prostaglandin G/H synthase 2 (Mus musculus, UniProt Q05769); assay: Inhibition of LPS-induced COX-2 in mouse J774 cells using arachidonic acid as substrate assessed as inhibition of prostaglandin E2 production preincubated for 15 mins followed by substrate addition measured after 30 mins by RIA; type: cell-based
T5 sequence (Q05769 whole entry): T4 sequence (whole entry)

Mus musculus [15] = assay: Analgesic activity in Swiss albino mouse assessed as reduction of acetic acid-induced writhing at 3 mg/kg, po measured every 10 mins after 5 mins of administration relative to control; type: functional; parameters: scale not given: the % may be the effect or the level left; summary of the method: as §1
Thoracic aorta [16] = assay: Ex vivo vasorelaxant activity in Wistar rat endothelium thoracic aortic ring assessed as reduction of KCl-induced contraction in presence of guanylate cyclase inhibitor ODQ; type: functional
Summary of the method: (§3)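 Endothelium-denuded thoracic aortic rings from male Wistar rats (250–350 g) in oxygenated Tyrode-type buffer at 37 °C, isometric tension recording. Rings precontracted with 30 mM KCl, then 3-fold increasing compound concentrations (1 nM–10 µM) added, also with 1 µM ODQ preincubated. Emax as % of KCl tone; pIC50; mean ± SE of 6–10 experiments.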

Thoracic aorta [17] = assay: Ex vivo vasorelaxant activity in Wistar rat endothelium thoracic aortic ring assessed as reduction of KCl-induced contraction at 0.001 uM to 10 uM relative to control; type: functional; summary of the method: as §3
Liver [18] = assay: Induction of nitric oxide production in Wistar rat liver homogenate assessed as nitrate level at 1 mM after 1 to 150 mins; type: functional, tissue-based
Thoracic aorta [19] = assay: Ex vivo vasorelaxant activity in Wistar rat endothelium thoracic aortic ring assessed as reduction of KCl-induced contraction; type: functional, tissue-based; summary of the method: as §3
Liver [20] = assay: Induction of nitric oxide production in Wistar rat liver homogenate assessed as NOx level at 1 mM; type: functional, tissue-based; conditions: TDE = time-dependent effect
Liver [21] = assay: Induction of nitric oxide production in Wistar rat liver homogenate assessed as NOx level at 1 mM after 1 to 150 mins; type: functional, tissue-based
Liver [22] = assay: Induction of nitric oxide production in Wistar rat liver homogenate assessed as nitrite level at 1 mM after 1 to 150 mins; type: functional, tissue-based
Liver [23] = assay: Induction of nitric oxide production in Wistar rat liver homogenate assessed as nitrite level at 1 mM; type: functional, tissue-based; conditions: TDE = time-dependent effect
Liver [24] = assay: Induction of nitric oxide production in Wistar rat liver homogenate assessed as nitrate level at 1 mM; type: functional, tissue-based; conditions: TDE = time-dependent effect
Mus musculus [25] = assay: Analgesic activity in Swiss albino mouse assessed as reduction of acetic acid-induced writhing at 40 mg/kg, po measured every 10 mins after 5 mins of administration relative to control; type: functional; parameters: scale not given: the % may be the effect or the level left; summary of the method: as §1

Cc1ccc(-c2cc(C(F)(F)F)nn2-c2ccc(S(N)(=O)=O)cc2)cc1 [CELECOXIB]
Activity (Mus musculus [1]): 17% | Activity (Mus musculus [2]): 45% | Activity (Mus musculus [3]): 56% | Activity (Mus musculus [4]): 59% | Activity (Mus musculus [5]): Dose-dependent effect | Activity (Mus musculus [6]): 75% | Activity (Mus musculus [7]): 39%

Cc1c(CC(=O)NCCO)cc(-c2ccc(S(C)(=O)=O)cc2)n1-c1ccc(F)cc1
IC50 [8]: 1900 nM | IC50 [9]: 1400 nM | inhibition [10]: 0% | IC50 [11]: > 10000 nM | Ratio IC50 (J774): > 33 | inhibition [12]: 100% | Activity (Mus musculus [13]): 61% | Activity (Mus musculus [4]): 37% | Activity (Mus musculus [5]): Dose-dependent effect

Cc1c(CC(=O)NCCCO[N+](=O)[O-])cc(-c2ccc(S(C)(=O)=O)cc2)n1-c1ccc(F)cc1
inhibition [10]: 0% | IC50 [11]: > 10000 nM | Ratio IC50 (J774): > 32 | IC50 [14]: 310 nM | inhibition [12]: 100% | Activity (Mus musculus [13]): 37% | Activity (Mus musculus [4]): 37% | Activity (Mus musculus [5]): Dose-dependent effect | Activity (Mus musculus [15]): 17%

Cc1c(CC(=O)NC(CCO[N+](=O)[O-])C(=O)O)cc(-c2ccc(S(C)(=O)=O)cc2)n1-c1ccc(F)cc1 (racemic)
inhibition [10]: 6% | Activity (Thoracic aorta [16]): inactive | IC50 [11]: > 10000 nM | Ratio IC50 (J774): > 6.2 | inhibition [12]: 89% | Activity (Mus musculus [13]): 54% | Activity (Mus musculus [4]): 30% | Activity (Mus musculus [5]): Dose-dependent effect | Activity (Mus musculus [15]): 0%

COc1ccc2cc([C@H](C)C(=O)OCCCCO[N+](=O)[O-])ccc2c1 [NAPROXCINOD]
Emax (Thoracic aorta [17]): 68% | Activity (Thoracic aorta [16]): inactive | Activity (Liver [18]): 340 µM | IC50 (Thoracic aorta [19]): 468 nM | Activity (Liver [20]): tde | Activity (Liver [21]): 368 µM | Activity (Liver [22]): 27.6 µM | Activity (Liver [23]): tde | Activity (Liver [24]): tde

Cc1c(CC(=O)NCCCO[N+](=O)[O-])cc(-c2ccc(S(C)(=O)=O)cc2)n1-c1cccc(F)c1
Emax (Thoracic aorta [17]): 69% | Activity (Mus musculus [25]): 30% | inhibition [10]: 0% | Activity (Thoracic aorta [16]): inactive | IC50 [11]: > 10000 nM | Ratio IC50 (J774): > 40 | IC50 (Thoracic aorta [19]): 1660 nM | IC50 [14]: 250 nM | inhibition [12]: 100% | Activity (Mus musculus [13]): 8.6% | Activity (Mus musculus [4]): 0% | Activity (Mus musculus [5]): Dose-dependent effect
